System: MS2 coat protein
Assay: apparent Kd, MS2 coat protein; higher = weaker binding; RNA-MaP array; FMN 200 µM where present
In short: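 Green signal was scaled to red-channel RNA signal and control-cluster median Fmax, and the apparent Kd was taken as the median of filtered per-cluster binding-curve fits. The binding series used SNAP-549-labelled MS2 coat protein from 0.7 or 1.5 nM, doubling to 3 µM, on designs transcribed by stalled E. coli RNA polymerase on Illumina sequencing-chip clusters. Each series ran without and then with constant ligand in 100 mM Tris-HCl pH 7.5, 80 mM KCl, 4 mM MgCl2, BSA, DTT, yeast tRNA and Tween-20.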

[1] = designed as: ON switch for flavin mononucleotide, no ligand
[2] = ligand present: flavin mononucleotide, designed as: ON switch for flavin mononucleotide
[3] = designed as: OFF switch for flavin mononucleotide, no ligand
[4] = ligand present: flavin mononucleotide, designed as: OFF switch for flavin mononucleotide

GGGUACAUGGGAGGAUAUGGGAUGAUAACAUGAGGAUCACCCAUGUUAAAGAUGCCGAGAGGCAACUAGAAGGCCCAUGUACCG
apparent Kd [1]: 440 nM | apparent Kd [2]: 59.2 nM

CUCUUGUGAGGAUAUCAGGUGUGCUAGCGUACUGGUACAUCUGAGAAGGCACAUGAGGAUCACCCAUGUUUCAA
apparent Kd [3]: 118 nM | apparent Kd [4]: 21.9 nM

AGCUAGUCAGGAUAUACGAAAAUGUCAGAAGCUGAGAAGGGACAUGAGGAUCACCCAUGUAGAAGGGACUAGCA
apparent Kd [3]: 57.5 nM | apparent Kd [4]: 299 nM

UGGUACUAGGGAGGAUAUGGGAAGAUACAUGAGGAUCACCCAUGUUUAAGAAUGCCGAGAGGCAACUAGAAGGCCAUAGUACCU
apparent Kd [1]: 405 nM | apparent Kd [2]: 22 nM

UUCCGGCGUGUAGGAUAUGGAUCCGAUUAGGAUCCAGAAGGACAUGAGGAUCACCCAUGUACAUGUAAACAGUCAUCACCGGAU
apparent Kd [3]: 8.09 nM | apparent Kd [4]: 40.2 nM

UUUAUAAAUUAGAAGGCGUGAUAAAAUACAAUAGACAUGAGGAUCACCCAUGUGUACCCAUGUUAUGAGGAUAUAGUCAUAUAU
apparent Kd [1]: 279 nM | apparent Kd [2]: 233 nM

UUUAUUUUGCAAGGAUAUGUUUAAUUUUAGUUUCCUUACACAUGAGGAUCACCCAUGUUAUACUUACAGAAGGUGCGUAAUUUU
apparent Kd [3]: 130 nM | apparent Kd [4]: 103 nM

AACAAGUCAGGAUAUGUUAAAGGUUACGAAAGGGAUAAAGGGCAGAAGGGACAUGAGGAUCACCCAUGUAAUAA
apparent Kd [3]: 58 nM | apparent Kd [4]: 50.2 nM

GUGUUGUCAGGAUAUCUUACAUAACUAUCGUUGUUACCAUUGGAGAAGGGACAUGAGGAUCACCCAUGUUAUCC
apparent Kd [3]: 22.3 nM | apparent Kd [4]: 23.7 nM

UCGAUGCUAGGAUAUACUUAUAAAACUACUGUAGAGUCUUCACAUGAGGAUCACCCAUGUAGAAGGAGCAUCUA
apparent Kd [3]: 20 nM | apparent Kd [4]: 16 nM

UACAAUCUAUCUGAGGAUAUCAUGAAAAAAACAUGAGGAUCACCCAUGUGCAGGAAAACUGCAUAUGAGAAGGCAGAUAGAUUGU
apparent Kd [1]: 770 nM | apparent Kd [2]: 25.7 nM

UUAAAUCAUGUAGGAUAUGCAUGGCGAAGCUACGCAGAAGGACAUGAGGAUCACCCAUGUUCUGGCGUCUGAGUACAGAUGCAA
apparent Kd [3]: 20.3 nM | apparent Kd [4]: 48.8 nM

ACAUGAGGAUCACCCAUGUUAAACGAGGAUAUUUGACUGCACAUGAGGUUCACCCAUGUCCUGCCGAAGAAGGUGUGAAUAAUU
apparent Kd [1]: 33.9 nM | apparent Kd [2]: 32.6 nM

GUCGUUUAUGUAGGAUAUGCGAGGCGAGCCUAAGCAGAAGGACAUGAGGAUCACCCAUGUAUUGCGGUCUGCGUUCAGAUCGCU
apparent Kd [3]: 45 nM | apparent Kd [4]: 174 nM

UCAUGACAUGAGGAUCACCCAUGUCAGGAUAUCUACAGAACCUCAUGUAAAAAACUGUAGAGAAGGGAUAUGAA
apparent Kd [3]: 22 nM | apparent Kd [4]: 25 nM

AUGAGAAUUGUUAGGAUAUCCGUAAGUAAGUACUGGGAGAAGGGACAUGAGGAUCACCCAUGUGAUAGCCGACU
apparent Kd [3]: 102 nM | apparent Kd [4]: 80.6 nM

UCCUAACAUGAGGAUCACCCAUGUGAGGAUAUGAUACUAUGUACUUCGGUACAUAGUAUCAGAAGGCACAUCCU
apparent Kd [3]: 19.1 nM | apparent Kd [4]: 26 nM

UGUCGGAGCAGAGGAUAUAUACAUGAGGAUCACCCAUGUAAAUGGAAUAGCUGGAAACAGCAAGUAUAGAAGGCUGCUCCGACA
apparent Kd [3]: 37.4 nM | apparent Kd [4]: 112 nM

ACAGAGGCUGACAUGAGGAUCACCCAUGUUAGAUUGUUAUGUCAGGAUAUUAUCUCGCAACGAGAUAAGAAGGGACCCUCUGUG
apparent Kd [1]: 37.5 nM | apparent Kd [2]: 7.98 nM

ACGGUCUUGUCAGGAUAUACAUGAGGAUCACCCAUGUAAUGCGGGUAGGAUAACAAGUCACUUAGGUAGAAGGGACAAGGGACU
apparent Kd [3]: 22.1 nM | apparent Kd [4]: 54.6 nM

CAGGACCUUGAGGAUAUGUGACGAUUAUCGUUCAUAGAAGGUAAGACAUGAGGAUCACCCAUGUCCUGGCAUAA
apparent Kd [3]: 15.1 nM | apparent Kd [4]: 15.1 nM

UCUCGAUGUGUAGGAUAUCUGAUCACUAUGACAAGAGAAGGGCACAUGAGGAUCACCCAUGUGGAGGACCACUGGUUCAGAUUA
apparent Kd [3]: 35.8 nM | apparent Kd [4]: 64.9 nM

GUUGAUGGAGGAUAUACUGCAGUGAUUGGCAAGAAUCCAGCACAUGAGGAUCACCCAUGUAGAAGGCCAUAACA
apparent Kd [3]: 25.8 nM | apparent Kd [4]: 63.5 nM

GAUUAUAAGUAAGGAUAUGUAUAUGAAACAUCUACAGAAGGUACAUGAGGAUCACCCAUGUUCUUGCAGCGUGACUAUGUAAUC
apparent Kd [3]: 24 nM | apparent Kd [4]: 27.9 nM

CGCUGUCACGCAGGAUAUGCAUUGGAUUCCAAUGCAGAAGGGCGAUUACAUGAGGAUCACCCAUGUGUCGACAGUGAAGAAGAG
apparent Kd [1]: 599 nM | apparent Kd [2]: 44 nM

AAAACUUCAGAGAAGGACCCAUCGGCGAGAUGGGUAGGAUAUCUGACUUGAGGUGUCCUGACAUGAGGAUCACCCAUGUAUAAA
apparent Kd [3]: 418 nM | apparent Kd [4]: 61.4 nM

CGAUAACAUAGUUAUCCGUAACGGACAUGAGGAUCACCCAUGUAGGAUAUGUUACUCCACGAGUAACAGAAGGACAUGAGUCUU
apparent Kd [3]: 19.3 nM | apparent Kd [4]: 95.7 nM

UGAUAGGACAGAGGAUAUACAGAUAGGAUCUACUAUCAAACAUUCCUGACAUGAGGAUCACCCAUGUAGAAGGCUGUCCUAUCU
apparent Kd [3]: 21.9 nM | apparent Kd [4]: 72.8 nM

AGUGCCUCGAGAGGAUAUAUACAUGAGGAUCACCCAUGUAACGAGGUGGAAACACCUCGAAAUGUAUAGAAGGCUCGAGGCACA
apparent Kd [3]: 28.4 nM | apparent Kd [4]: 50 nM

CAGCAUAAGUAGAAGGCUAUAUAUUUAAUUAUAUAAGGAUAUACAUGAGGAUCACCCAUGUGUUCCAGCUGAAUAAUAAUAUAU
apparent Kd [3]: 5.49 nM | apparent Kd [4]: 5.82 nM

GGCAUAAACGAGGAUAUCGUAUCGGAAACGAUACGAGAAGGUGUAACAUGAGGAUCACCCAUGUUCCUCAAGCC
apparent Kd [3]: 36.7 nM | apparent Kd [4]: 34.8 nM

CUUUUGUGAGGAUAUCAGUAGUAAAAUAAUAAUAUUACUACUGAGAAGGCACAUGAGGAUCACCCAUGUUCCUC
apparent Kd [3]: 40.5 nM | apparent Kd [4]: 267 nM

UAUAAAAUAGGAUGACAUGAGGAUCACCCAUGUUGCGCGAGGAGAAGGCCCAUUCGGCAACUAUGGGAGGAUAUCCAUCGCCUG
apparent Kd [1]: 66.5 nM | apparent Kd [2]: 24.1 nM

UUGUUAUAUGUAGGAUAUGCGUAUUAUUGUUAUGCAGAAGGACAUGAGGAUCACCCAUGUAUAUUAUUGUUAUAUAUUAUAUAU
apparent Kd [3]: 25.7 nM | apparent Kd [4]: 66.5 nM

AUGGGUUAAGGAGGAUAUAGAGGGAGGAGUAGACAUGAGGAUCACCCAUGUAUUUAAUUAGUUUACUAGAAGGCUUGUGAUUGU
apparent Kd [1]: 56 nM | apparent Kd [2]: 75.7 nM

UAGAUGGGAGGAUAUACGUAGAUACAGAUUCGUGUAGUGCUACAUGAGGAUCACCCAUGUAGAAGGCCCGUCUU
apparent Kd [3]: 13.6 nM | apparent Kd [4]: 22.9 nM

GGUUUGCGGCAGGAUAUCCAUCCGCGGUGUGGUGGAGAAGGGCUGACAUGAGGAUCACCCAUGUGCGUCCUGGG
apparent Kd [3]: 33.8 nM | apparent Kd [4]: 71.7 nM

AAAGUGUCAGGAUAUGCGAAGGCAUCUGACAGAUGAGGAUCGCAGAAGGGACAUGAGGAUCACCCAUGUAAAAA
apparent Kd [3]: 45.2 nM | apparent Kd [4]: 122 nM

UGUGCGUUGAUCUUCGAUCGGUGUACAUGAGGAUCACCCAUGUAGGAUAUUCAAAGACGCAGAUAGGAGAAGGACAUCGGAUUA
apparent Kd [3]: 19.2 nM | apparent Kd [4]: 17.2 nM

CGCGAACAGGCUAACAUGAGGAUCACCCAUGUGGACUCAUGGUAGGAUAUCGGGAAGGAGGAAACCGAGAAGGGCCGGUGAGCU
apparent Kd [1]: 65.6 nM | apparent Kd [2]: 86.5 nM

GCCUUAUCUGUCAGGAUAUACAUUUUUUUUUUUUUGUAGAAGGGACAUGAGGAUCACCCAUGUACAUUACAUUG
apparent Kd [3]: 42.4 nM | apparent Kd [4]: 42.9 nM

ACCUUACAUGAGGAUCACCCAUGUCAGGAUAUCUCGGACAGCUGAAAACCAGCCGUCCAGAGAAGGGACGAGGA
apparent Kd [3]: 13.4 nM | apparent Kd [4]: 14.4 nM

CCUGCACAUGAGGAUCACCCAUGUCAGGAUAUCUCGCCGCGAAGAGCAACACGGUAUUAGAGAAGGGACACGGG
apparent Kd [3]: 28.1 nM | apparent Kd [4]: 36.5 nM

CUUUAUCACUAUACAUGAGGAUCACCCAUGUUAUCAUCAUGAGAGGAUAUCGUAUUUGGAUUUUUCGAGAAGGCUCUUUUGUAU
apparent Kd [1]: 108 nM | apparent Kd [2]: 77.1 nM

CUGAGGUCAGGAUAUGCAUGGCGGGACUUGCGUCGUGGCGUGCAGAAGGGACAUGAGGAUCACCCAUGUGGAGG
apparent Kd [3]: 147 nM | apparent Kd [4]: 206 nM

AAACUGGAGGACAAGGAUAUGUGCUCUACGACAUGAGGAUCACCCAUGUGAGACGUAGUAGUGAAACAGAAGGUGUCCUAUUGUA
apparent Kd [1]: 20.1 nM | apparent Kd [2]: 11.6 nM

AAAUGCCUGUCGAUGCUCGACAUGAGGAUCACCCAUGUACAGCAGGAUAUGCGGAACUAACUCGUGCAGAAGGGCUGUACCUAA
apparent Kd [3]: 102 nM | apparent Kd [4]: 144 nM

GCAGUAAAUAAAUGCACAUGAGGAUCACCCAUGUGGGAGGCACAGGAUAUCGUAUCAUAGUGGUACGAGAAGGGUGAUAAUCUC
apparent Kd [1]: 425 nM | apparent Kd [2]: 84.4 nM

ACAUUUAUAUCAGGAUAUACAAUACAAUGAUUAGUAGAAGGGAUUAAUACAUGAGGAUCACCCAUGUCAUGUGUCAUAAUAACC
apparent Kd [3]: 25.8 nM | apparent Kd [4]: 19.6 nM

UAAAAUCAUGUAGGAUAUGCGUGGCGAAGCUAUGCAGAAGGACAUGAGGAUCACCCAUGUCUUACCUAGCGUACUAGGUUAAAG
apparent Kd [3]: 19.7 nM | apparent Kd [4]: 107 nM

GAUUUGUGAGGAUAUACAUGAGGAUCACCCAUGUGUGUCCAUACGCGUGAGUCUUCGUGUAGAAGGCGCGGGUC
apparent Kd [3]: 15.5 nM | apparent Kd [4]: 15.9 nM

UUUUUACAUGAGGAUCACCCAUGUCAGGAUAUGAUUAUAUUUUAUUAUUUUAUUUUUUUCAGAAGGGACUAUUA
apparent Kd [3]: 117 nM | apparent Kd [4]: 56.9 nM

UGUGUGUGGCAGGAUAUUCCGGUCGUUGGUCGGGAAGAAGGGUCUACAUGAGGAUCACCCAUGUGACCGGUUGA
apparent Kd [3]: 27 nM | apparent Kd [4]: 27.5 nM

UCCUGGCGAGGAUAUACAAAGUUUUUUACGUUUUGUUACGAACAUGAGGAUCACCCAUGUAGAAGGUGCUACUG
apparent Kd [3]: 78 nM | apparent Kd [4]: 67.3 nM

AUUAAUCAGCAGGAUAUAAGUAUCUGAAGGUGGUUAGAAGGGCUGACAUGAGGAUCACCCAUGUGCUCUUCGUG
apparent Kd [3]: 11.7 nM | apparent Kd [4]: 18.8 nM

AACUAGCUAGGAUAUACAUGAGGAUCACCCAUGUAAAAAAAAAAAAAAAAAUUUUUAUGUAGAAGGAGCUAGUA
apparent Kd [3]: 34 nM | apparent Kd [4]: 41.2 nM

Reference: the EternaBench riboswitch data
